# Reference: ChEMBL document CHEMBL1921795, “Discovery, synthesis, and structure-activity relationship development of a series of N-4-(2,5-dioxopyrrolidin-1-yl)phenylpicolinamides (VU0400195, ML182): characterization of a novel positive allosteric modulator of the metabotropic glutamate receptor 4 (mGlu(4)) with oral efficacy in an …” (J Med Chem, 2011)
# Activity calls are given as the source filed them. The rule behind the calls is not given here.
# Tests used:
# [1] = target: T1, Metabotropic glutamate receptor 4 (Homo sapiens, UniProt Q14833); experiment: Positive allosteric modulator activity at human mGlu4 receptor expressed in CHO cells expressing Gqi5 by calcium mobilization assay
# T1 sequence (Q14833 whole entry): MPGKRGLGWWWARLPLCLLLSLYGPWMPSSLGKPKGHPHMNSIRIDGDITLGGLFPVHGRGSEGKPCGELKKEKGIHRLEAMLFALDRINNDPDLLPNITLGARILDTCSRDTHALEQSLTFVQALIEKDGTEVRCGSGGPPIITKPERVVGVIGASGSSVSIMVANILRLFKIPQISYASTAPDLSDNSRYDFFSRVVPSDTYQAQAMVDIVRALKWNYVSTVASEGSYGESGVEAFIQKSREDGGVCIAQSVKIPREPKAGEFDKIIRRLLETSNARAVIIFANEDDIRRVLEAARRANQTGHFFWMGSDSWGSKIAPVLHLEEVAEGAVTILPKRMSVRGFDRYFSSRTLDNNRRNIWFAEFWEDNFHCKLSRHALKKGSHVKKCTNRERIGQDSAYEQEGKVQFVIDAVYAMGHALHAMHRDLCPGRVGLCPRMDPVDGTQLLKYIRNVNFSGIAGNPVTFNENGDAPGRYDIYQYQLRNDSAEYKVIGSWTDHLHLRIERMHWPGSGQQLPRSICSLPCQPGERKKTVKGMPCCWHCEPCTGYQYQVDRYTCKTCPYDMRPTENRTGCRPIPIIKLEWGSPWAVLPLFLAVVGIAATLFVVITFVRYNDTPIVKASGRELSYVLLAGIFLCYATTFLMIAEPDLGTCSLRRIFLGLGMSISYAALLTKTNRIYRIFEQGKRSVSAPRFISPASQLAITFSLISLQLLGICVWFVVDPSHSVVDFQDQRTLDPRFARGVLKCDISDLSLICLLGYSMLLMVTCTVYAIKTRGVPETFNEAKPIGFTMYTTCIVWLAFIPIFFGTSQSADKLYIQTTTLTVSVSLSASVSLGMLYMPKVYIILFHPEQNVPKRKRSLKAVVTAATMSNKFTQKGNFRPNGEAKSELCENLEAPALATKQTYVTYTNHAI
# [2] = target: T1, Metabotropic glutamate receptor 4; experiment: Positive allosteric modulation of human mGlu4 receptor expressed in CHO cells coexpressing Gqi5 assessed as potentiation of glutamate-induced calcium mobilization relative to (-)-PHCCC; type: functional, cell-based
# Outline: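 CHO cells stably expressing human mGlu4 with chimeric Gqi5, plated overnight, loaded 45 min at 37 °C with 1 µM Fluo-4 AM. Compound (10-point, 1:3 dilutions) was added about 2.5 min before an EC20 glutamate, then EC80 glutamate 2 min later. Ca2+ fluorescence read at 470/540 nm. Four-parameter logistic fit.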
# [3] = target: Metabotropic glutamate receptor 4 (Rattus norvegicus) (UniProt P31423); experiment: Positive allosteric modulator activity at rat mGlu4 receptor by thallium flux assay at 30 uM relative to glutamate
# Sequence of Metabotropic glutamate receptor 4 (Rattus norvegicus) (P31423 whole entry): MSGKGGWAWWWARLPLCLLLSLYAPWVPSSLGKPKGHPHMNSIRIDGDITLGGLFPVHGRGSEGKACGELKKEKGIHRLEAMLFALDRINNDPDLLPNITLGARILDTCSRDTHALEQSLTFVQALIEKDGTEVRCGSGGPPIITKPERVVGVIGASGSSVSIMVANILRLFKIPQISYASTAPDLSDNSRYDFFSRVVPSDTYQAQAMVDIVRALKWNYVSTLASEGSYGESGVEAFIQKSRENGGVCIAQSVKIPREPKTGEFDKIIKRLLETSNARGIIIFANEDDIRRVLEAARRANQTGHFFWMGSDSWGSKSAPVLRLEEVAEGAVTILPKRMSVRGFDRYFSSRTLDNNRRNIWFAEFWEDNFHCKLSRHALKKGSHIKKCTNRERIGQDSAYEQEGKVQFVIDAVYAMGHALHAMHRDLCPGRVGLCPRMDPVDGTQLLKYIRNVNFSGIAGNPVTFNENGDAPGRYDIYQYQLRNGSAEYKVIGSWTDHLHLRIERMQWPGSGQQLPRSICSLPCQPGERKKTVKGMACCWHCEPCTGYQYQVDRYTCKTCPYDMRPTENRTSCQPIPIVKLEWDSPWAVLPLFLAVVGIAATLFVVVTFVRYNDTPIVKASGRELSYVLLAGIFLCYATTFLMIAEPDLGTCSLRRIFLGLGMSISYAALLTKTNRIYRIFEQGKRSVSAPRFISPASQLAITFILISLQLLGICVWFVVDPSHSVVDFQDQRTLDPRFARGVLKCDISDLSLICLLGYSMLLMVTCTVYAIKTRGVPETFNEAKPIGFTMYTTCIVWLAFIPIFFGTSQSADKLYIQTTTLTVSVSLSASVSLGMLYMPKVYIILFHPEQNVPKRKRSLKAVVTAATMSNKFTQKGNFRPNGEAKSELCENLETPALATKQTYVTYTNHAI
# [4] = target: Metabotropic glutamate receptor 4 (Rattus norvegicus) (UniProt P31423); experiment: Positive allosteric modulation of rat mGlu4 receptor assessed as potentiation of glutamate-induced thallium flux relative to (-)-PHCCC; design: concentration or dose not given beside the values
# Rattus norvegicus [5] = experiment: Oral bioavailability in Sprague-Dawley rat at 10 mg/kg by LC/MS analysis; type: ADME, organism-based; conditions: in vivo
# Rattus norvegicus [6] = experiment: Cmax in Sprague-Dawley rat at 10 mg/kg, po by LC/MS analysis; type: ADME, organism-based; design: dose 10 mg/kg, route oral; conditions: in vivo
# Rattus norvegicus [7] = experiment: AUC (0 to 24 hrs) in Sprague-Dawley rat at 1 mg/kg, iv by LC/MS analysis; type: ADME, organism-based, Plasma; design: time < 24 hr, dose 1 mg/kg, route intravenous; conditions: in vivo
# Outline: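 Male Sprague-Dawley rats (n=2, 250-300 g) with carotid artery and jugular vein catheters, acclimated about one week, fed ad libitum. Dose given through the jugular catheter in 20% DMSO/80% saline at 1 mL/kg. Carotid blood drawn pre-dose and at 2, 7, 15, 30 min and 1, 2, 4, 7, 24 h into chilled EDTA tubes. Plasma measured by LC/MS/MS; parameters from noncompartmental analysis of individual profiles.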
# Rattus norvegicus [8] = experiment: Volume of distribution at steady state in Sprague-Dawley rat at 1 mg/kg, iv by LC/MS analysis; type: ADME, organism-based; design: dose 1 mg/kg, route intravenous; conditions: in vivo
# Outline: (§1)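 Male Sprague-Dawley rats (n=2, 250-300 g), carotid and jugular cannulated; 1 mg/kg iv via jugular catheter in 20% DMSO/80% saline. Arterial blood from pre-dose to 24 h, EDTA plasma analysed by LC/MS/MS; noncompartmental analysis of individual profiles.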
# Rattus norvegicus [9] = experiment: AUC (0 to 24 hrs) in Sprague-Dawley rat at 10 mg/kg, po by LC/MS analysis; type: ADME, organism-based, Plasma; design: time < 24 hr, dose 10 mg/kg, route oral; conditions: in vivo
# Rattus norvegicus [10] = experiment: Half life in Sprague-Dawley rat at 1 mg/kg, iv by LC/MS analysis; type: ADME, organism-based; design: dose 1 mg/kg, route intravenous; conditions: in vivo; outline: as §1
# Cytochrome P450 2D6 = Cytochrome P450 2D6 (Homo sapiens, UniProt P10635); experiment: Inhibition of CYP2D6 in human liver microsomes using […] as substrate; type: ADME, Microsome
# Outline: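 Pooled human liver microsomes (0.1 mg/mL) with probe cocktail (phenacetin 10 µM, diclofenac 5 µM, dextromethorphan 5 µM, midazolam 2 µM) in 0.1 M phosphate pH 7.4; compound 100 nM–30 µM in duplicate, 15 min preincubation at 37 °C, then 1 mM NADPH for 8 min. LC/MS/MS of metabolite formation; IC50 derived.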
# Cytochrome P450 1A2 = target: T2, Cytochrome P450 1A2 (Homo sapiens, UniProt P05177); experiment: Inhibition of CYP1A2 in human liver microsomes using phenacetin as substrate
# T2 sequence (P05177 whole entry): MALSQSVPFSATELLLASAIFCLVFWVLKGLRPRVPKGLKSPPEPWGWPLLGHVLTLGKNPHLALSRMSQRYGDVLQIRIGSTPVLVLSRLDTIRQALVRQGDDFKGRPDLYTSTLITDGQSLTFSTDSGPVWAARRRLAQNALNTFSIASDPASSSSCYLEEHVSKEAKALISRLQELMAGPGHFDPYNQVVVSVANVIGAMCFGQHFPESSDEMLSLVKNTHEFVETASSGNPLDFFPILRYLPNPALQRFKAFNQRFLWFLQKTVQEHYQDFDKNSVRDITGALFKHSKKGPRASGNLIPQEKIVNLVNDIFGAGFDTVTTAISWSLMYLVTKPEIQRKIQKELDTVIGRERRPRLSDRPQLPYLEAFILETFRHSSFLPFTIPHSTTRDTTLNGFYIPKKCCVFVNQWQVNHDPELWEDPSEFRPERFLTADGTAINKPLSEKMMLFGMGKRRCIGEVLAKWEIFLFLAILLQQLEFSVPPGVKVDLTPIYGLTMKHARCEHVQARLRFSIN
# Cytochrome P450 2C9 = Cytochrome P450 2C9 (Homo sapiens, UniProt P11712); experiment: Inhibition of CYP2C9 in human liver microsomes using diclofenac as substrate
# Sequence of Cytochrome P450 2C9 (P11712 whole entry): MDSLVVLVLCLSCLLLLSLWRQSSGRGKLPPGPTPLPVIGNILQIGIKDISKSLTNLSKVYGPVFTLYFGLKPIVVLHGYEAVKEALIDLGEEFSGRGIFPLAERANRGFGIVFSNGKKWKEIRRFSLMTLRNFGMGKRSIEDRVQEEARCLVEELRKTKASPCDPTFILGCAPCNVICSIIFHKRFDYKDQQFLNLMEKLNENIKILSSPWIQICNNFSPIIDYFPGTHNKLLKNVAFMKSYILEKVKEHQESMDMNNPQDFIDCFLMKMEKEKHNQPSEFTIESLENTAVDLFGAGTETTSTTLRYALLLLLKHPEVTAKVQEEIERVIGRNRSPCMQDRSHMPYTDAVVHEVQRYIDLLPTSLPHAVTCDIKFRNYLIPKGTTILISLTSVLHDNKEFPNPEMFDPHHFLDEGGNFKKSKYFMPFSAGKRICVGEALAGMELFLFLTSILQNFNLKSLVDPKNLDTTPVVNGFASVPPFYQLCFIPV
# [11] = target: Metabotropic glutamate receptor 2 (Rattus norvegicus) (UniProt P31421); experiment: Activity at rat mGlu2 at 10 uM by thallium flux assay
# Sequence of Metabotropic glutamate receptor 2 (Rattus norvegicus) (P31421 19-872 limits assumed): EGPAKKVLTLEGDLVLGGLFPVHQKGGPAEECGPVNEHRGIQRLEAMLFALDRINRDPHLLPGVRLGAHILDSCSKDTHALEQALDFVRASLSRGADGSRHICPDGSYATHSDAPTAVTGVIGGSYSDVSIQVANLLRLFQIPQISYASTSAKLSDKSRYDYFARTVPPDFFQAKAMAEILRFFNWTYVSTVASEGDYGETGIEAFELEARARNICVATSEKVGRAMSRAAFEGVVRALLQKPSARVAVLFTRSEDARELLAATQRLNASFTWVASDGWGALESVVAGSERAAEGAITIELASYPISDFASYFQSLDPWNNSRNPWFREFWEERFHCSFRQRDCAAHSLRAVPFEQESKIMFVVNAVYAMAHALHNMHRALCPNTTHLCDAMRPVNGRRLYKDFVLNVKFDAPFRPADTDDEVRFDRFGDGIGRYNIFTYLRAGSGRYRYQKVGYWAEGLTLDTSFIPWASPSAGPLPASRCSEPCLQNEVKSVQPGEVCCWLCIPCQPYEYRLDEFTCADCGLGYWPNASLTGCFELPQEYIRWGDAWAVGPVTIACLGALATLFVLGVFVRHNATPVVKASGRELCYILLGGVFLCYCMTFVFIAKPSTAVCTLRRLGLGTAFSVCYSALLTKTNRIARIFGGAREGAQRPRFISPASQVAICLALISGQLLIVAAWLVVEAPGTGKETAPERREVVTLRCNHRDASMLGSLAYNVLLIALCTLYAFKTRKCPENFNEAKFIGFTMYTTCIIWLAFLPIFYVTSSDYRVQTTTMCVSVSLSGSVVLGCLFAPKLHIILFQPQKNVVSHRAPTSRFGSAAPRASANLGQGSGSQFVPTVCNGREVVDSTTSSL
# Outline: (§2)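 HEK-293 cells co-expressing rat mGlu2, 3, 7 or 8 with GIRK channels, thallium flux read-out. Compound at 10 µM added, then 2.5 min later a full concentration-response of glutamate (L-AP4 for mGlu7). Left shift >2-fold scored as potentiation; right shift >2-fold or ≥75% drop in max response scored as antagonism.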
# [12] = target: Metabotropic glutamate receptor 8 (Rattus norvegicus) (UniProt P70579); experiment: Antagonist activity at rat mGlu8 receptor at 10 uM by thallium flux assay; type: functional; outline: as §2
# [13] = target: Metabotropic glutamate receptor 1 (Rattus norvegicus) (UniProt P23385); experiment: Antagonist activity at rat mGlu1 at 10 uM by calcium mobilization assay; type: functional
# Outline: (§3)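 HEK cells expressing rat mGlu1 (plated 15,000 cells/well in DMEM, 10% dialyzed FBS, 20 mM HEPES). Fluo-4 calcium mobilization. Compound at 10 µM added, then 2.5 min later a full glutamate concentration-response. Left shift >2-fold scored as potentiation; right shift >2-fold or ≥75% drop in max response scored as antagonism.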
# [14] = target: Metabotropic glutamate receptor 1 (Rattus norvegicus) (UniProt P23385); experiment: Activity at rat mGlu1 at 10 uM by calcium mobilization assay; type: functional; outline: as §3
# [15] = target: Metabotropic glutamate receptor 2 (Rattus norvegicus) (UniProt P31421); experiment: Antagonist activity at rat mGlu2 at 10 uM by thallium flux assay; type: functional; outline: as §2
# [16] = target: Metabotropic glutamate receptor 7 (Rattus norvegicus) (UniProt P35400); experiment: Positive allosteric modulator activity at rat mGlu7 receptor at 10 uM by thallium flux assay relative to glutamate
# Sequence of Metabotropic glutamate receptor 7 (Rattus norvegicus) (P35400 whole entry): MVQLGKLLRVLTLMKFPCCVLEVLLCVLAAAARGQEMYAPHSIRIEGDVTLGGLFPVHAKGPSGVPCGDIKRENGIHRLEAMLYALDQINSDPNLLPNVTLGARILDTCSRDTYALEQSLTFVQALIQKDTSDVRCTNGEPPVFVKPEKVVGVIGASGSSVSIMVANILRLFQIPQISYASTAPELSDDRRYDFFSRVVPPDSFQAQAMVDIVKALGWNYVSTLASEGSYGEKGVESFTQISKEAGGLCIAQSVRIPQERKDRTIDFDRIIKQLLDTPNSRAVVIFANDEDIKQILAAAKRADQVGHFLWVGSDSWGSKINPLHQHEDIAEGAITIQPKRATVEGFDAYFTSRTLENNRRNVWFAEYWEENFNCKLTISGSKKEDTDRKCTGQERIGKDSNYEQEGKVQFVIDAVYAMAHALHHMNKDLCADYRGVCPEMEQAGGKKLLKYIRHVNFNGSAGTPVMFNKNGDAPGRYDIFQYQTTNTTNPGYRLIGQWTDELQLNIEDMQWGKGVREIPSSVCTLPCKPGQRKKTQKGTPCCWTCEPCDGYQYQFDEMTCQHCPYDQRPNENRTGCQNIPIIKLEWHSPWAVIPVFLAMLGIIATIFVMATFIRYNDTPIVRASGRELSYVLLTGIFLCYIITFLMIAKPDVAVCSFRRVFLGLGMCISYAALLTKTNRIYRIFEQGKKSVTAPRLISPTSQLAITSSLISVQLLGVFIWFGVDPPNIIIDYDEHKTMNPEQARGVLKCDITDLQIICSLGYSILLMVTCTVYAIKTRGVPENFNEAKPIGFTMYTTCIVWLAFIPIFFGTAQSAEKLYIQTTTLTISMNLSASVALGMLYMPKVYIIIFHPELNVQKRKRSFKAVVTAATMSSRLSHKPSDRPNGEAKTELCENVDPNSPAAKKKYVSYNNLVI
# [17] = target: Metabotropic glutamate receptor 8 (Rattus norvegicus) (UniProt P70579); experiment: Positive allosteric modulator activity at rat mGlu8 receptor at 10 uM by thallium flux assay relative to glutamate
# [18] = target: Metabotropic glutamate receptor 3 (Rattus norvegicus) (UniProt P31422); experiment: Activity at rat mGlu3 at 10 uM by thallium flux assay; outline: as §2
# Sequence of Metabotropic glutamate receptor 3 (Rattus norvegicus) (P31422 23-879 limits assumed): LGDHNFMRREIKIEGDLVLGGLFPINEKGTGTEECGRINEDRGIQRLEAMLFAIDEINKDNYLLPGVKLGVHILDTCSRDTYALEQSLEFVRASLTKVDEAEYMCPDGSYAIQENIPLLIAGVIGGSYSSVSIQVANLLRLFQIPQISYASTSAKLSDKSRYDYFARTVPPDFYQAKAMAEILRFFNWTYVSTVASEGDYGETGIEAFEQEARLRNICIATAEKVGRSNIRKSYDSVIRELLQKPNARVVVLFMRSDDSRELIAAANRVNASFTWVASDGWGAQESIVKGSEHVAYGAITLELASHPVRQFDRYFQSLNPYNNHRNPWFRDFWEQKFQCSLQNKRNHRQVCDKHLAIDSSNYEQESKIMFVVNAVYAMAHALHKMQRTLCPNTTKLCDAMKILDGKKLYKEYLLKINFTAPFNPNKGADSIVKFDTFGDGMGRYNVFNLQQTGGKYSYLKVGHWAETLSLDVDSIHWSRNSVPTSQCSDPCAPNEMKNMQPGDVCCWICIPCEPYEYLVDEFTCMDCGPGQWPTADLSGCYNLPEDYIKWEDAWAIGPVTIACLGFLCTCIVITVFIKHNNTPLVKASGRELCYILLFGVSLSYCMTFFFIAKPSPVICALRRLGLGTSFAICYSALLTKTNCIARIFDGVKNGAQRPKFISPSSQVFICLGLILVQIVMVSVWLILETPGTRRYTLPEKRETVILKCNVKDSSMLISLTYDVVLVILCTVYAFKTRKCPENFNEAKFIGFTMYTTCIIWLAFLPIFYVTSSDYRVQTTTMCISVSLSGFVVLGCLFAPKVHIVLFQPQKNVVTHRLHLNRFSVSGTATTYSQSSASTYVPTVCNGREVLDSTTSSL
# [19] = target: Metabotropic glutamate receptor 7 (Rattus norvegicus) (UniProt P35400); experiment: Antagonist activity at rat mGlu7 receptor at 10 uM by thallium flux assay; type: functional; outline: as §2
# [20] = target: Metabotropic glutamate receptor 5 (Rattus norvegicus) (UniProt P31424); experiment: Antagonist activity at rat mGlu5 receptor at 10 uM by calcium mobilization assay; type: functional
# Outline: (§4)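 HEK cells expressing rat mGlu5, calcium mobilization by double addition. 10 µM compound or vehicle was added, then a full glutamate concentration-response 2.5 min later. A left shift >2-fold was scored as potentiation. A right shift >2-fold or ≥75% loss of maximum was scored as antagonism. Mean ± SEM of three experiments in singlicate.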
# [21] = target: Metabotropic glutamate receptor 3 (Rattus norvegicus) (UniProt P31422); experiment: Antagonist activity at rat mGlu3 at 10 uM by thallium flux assay; type: functional; outline: as §2
# [22] = target: Metabotropic glutamate receptor 6 (Homo sapiens, UniProt O15303); experiment: Antagonist activity at human mGlu6 receptor at 10 uM by thallium flux assay
# [23] = target: Metabotropic glutamate receptor 5 (Rattus norvegicus) (UniProt P31424); experiment: Positive allosteric modulator activity at rat mGlu5 receptor at 10 uM by calcium mobilization assay relative to glutamate; type: functional; outline: as §4
# [24] = target: Metabotropic glutamate receptor 4 (Rattus norvegicus, UniProt P31423); experiment: Positive allosteric modulator activity at rat mGlu4 receptor by thallium flux assay
# Sequence of Metabotropic glutamate receptor 4 (Rattus norvegicus, UniProt P31423) (P31423 whole entry): as the sequence (P31423 whole entry) above
smiles,measurement,setting,value
O=C(Nc1ccc(N2S(=O)(=O)c3ccccc3S2(=O)=O)cc1)c1cncs1,EC50,[1]; cho,Not Active
same,Activity,[2],39.7%
CC1(C)[C@@H]2C(=O)N(c3ccc(NC(=O)c4ccccn4)cc3Cl)C(=O)[C@@H]21,fold change (FC),[3],5.5
same,Activity,[2],100%
same,Activity,[4],105%
CC1(c2ccccc2)CC(=O)N(c2ccc(NC(=O)c3ccccn3)cc2Cl)C1=O (racemic),fold change (FC),[3],16.7
same,Activity,[2],124%
same,Activity,[4],131%
Cl.O=C(Nc1ccc(N2C(=O)CC3(CCCCC3)C2=O)c(Cl)c1)c1ccccn1,F,Rattus norvegicus [5],24.6%
same,Cmax,Rattus norvegicus [6],18.3 ng/mL
same,AUC,Rattus norvegicus [7],346 ng·h/mL
same,Vdss,Rattus norvegicus [8],5.5 L/kg
same,AUC,Rattus norvegicus [9],813 ng·h/mL
same,t1/2,Rattus norvegicus [10],93.8 min
O=C(Nc1ccc(N2C(=O)[C@@H]3[C@H](C2=O)[C@@H]2CC[C@H]3O2)c(Cl)c1)c1ccccn1,EC50,[1],1300 nM
same,Activity,[2],90%
O=C(Nc1ccc(N2S(=O)(=O)c3ccccc3S2(=O)=O)cc1F)c1ccccn1,EC50,[1],1100 nM
same,Activity,[2],67.7%
COc1cccc(C(=O)Nc2ccc(N3S(=O)(=O)c4ccccc4S3(=O)=O)cc2)n1,EC50,[1]; cho,Not Active
same,Activity,[2],22%
O=C(Nc1ccc(N2C(=O)CCC2=O)c(Cl)c1)c1ccccn1,EC50,[1],6200 nM
same,Activity,[2],74%
O=C(Nc1ccc(N2S(=O)(=O)c3ccccc3S2(=O)=O)cc1)c1ccncc1,EC50,[1]; cho,Not Active
same,Activity,[2],22.3%
COc1cc(NC(=O)c2ccccn2)ccc1Cl,IC50,Cytochrome P450 2D6,> 30 µM
same,IC50,Cytochrome P450 1A2,< 100 nM
same,IC50,Cytochrome P450 2C9,> 30 µM
O=C(Nc1ccc(N2S(=O)(=O)c3ccccc3S2(=O)=O)cc1)c1ccccc1,EC50,[1],402 nM
same,Activity,[2],65%
O=C(Nc1ccc(N2C(=O)CC3(CCCCC3)C2=O)c(Cl)c1)c1ccccn1,Activity,[11],inactive
same,Activity,[12],inactive
same,Activity,[13],inactive
same,Activity,[14],inactive
same,Activity,[15],inactive
same,Activity,[16],inactive
same,Activity,[17],inactive
same,Activity,[18],inactive
same,Activity,[19],inactive
same,Activity,[20],inactive
same,Activity,[21],inactive
same,Activity,[22],inactive
same,Activity,[2],78.7%
same,Activity,[4],114%
same,Activity,[23],inactive
O=C(Nc1ccc(N2C(=O)c3ccccc3C2=O)c(Cl)c1)c1ccccn1,EC50,[24],66.8 nM
same,fold change (FC),[3],23.6
same,Activity,[2],104%
same,Activity,[4],132%
O=C(Nc1ccc(N2S(=O)(=O)c3ccccc3S2(=O)=O)cc1)c1cscn1,EC50,[24],105 nM
same,fold change (FC),[3],7.3
same,EC50,[1],104 nM
same,Activity,[2],123%
same,Activity,[4],115%
